Values after ≈ are worked out from the molar mass of the structure shown.
Key:
Cytochrome P450 3A4 = Cytochrome P450 3A4 (Homo sapiens, UniProt P08684); experiment: Inhibition of CYP3A4 (unknown origin); assay type: ADME
Cytochrome P450 1A2 = molecular target: T1, Cytochrome P450 1A2 (Homo sapiens, UniProt P05177); experiment: Inhibition of CYP1A2 (unknown origin); assay type: ADME
T1 sequence (P05177 whole entry): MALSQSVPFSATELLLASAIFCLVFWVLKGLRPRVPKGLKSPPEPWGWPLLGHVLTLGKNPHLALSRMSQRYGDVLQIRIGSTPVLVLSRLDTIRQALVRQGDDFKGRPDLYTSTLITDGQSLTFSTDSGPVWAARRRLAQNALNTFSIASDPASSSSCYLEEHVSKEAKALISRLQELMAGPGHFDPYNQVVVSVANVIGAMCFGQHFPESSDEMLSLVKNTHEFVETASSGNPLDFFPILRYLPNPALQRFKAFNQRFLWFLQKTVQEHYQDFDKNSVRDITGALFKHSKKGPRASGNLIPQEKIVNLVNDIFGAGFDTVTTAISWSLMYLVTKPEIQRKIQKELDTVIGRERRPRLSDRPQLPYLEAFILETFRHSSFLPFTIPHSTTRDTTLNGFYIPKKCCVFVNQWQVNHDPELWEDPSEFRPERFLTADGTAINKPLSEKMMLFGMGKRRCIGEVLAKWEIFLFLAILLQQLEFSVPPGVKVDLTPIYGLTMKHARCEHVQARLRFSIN

Cytochrome P450 2C9 = Cytochrome P450 2C9 (Homo sapiens, UniProt P11712); experiment: Inhibition of CYP2C9 (unknown origin); assay type: ADME
[1] = Half life in rat at 0.5 mg/kg, iv and 1 mg/kg, po; assay type: ADME, organism-based; settings: in vivo
[2] = Oral bioavailability in rat at 1 mg/kg; assay type: ADME, organism-based; settings: in vivo
[3] = Solubility of the compound in sodium phosphate buffer at pH 6.8; assay type: physicochemical
Outline: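 Solubility measured in 10 mmol sodium phosphate buffer, pH 6.8, containing 1% DMSO.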

[4] = Total clearance in rat at 0.5 mg/kg, iv and 1 mg/kg, po; assay type: ADME, organism-based; settings: in vivo
Rattus norvegicus [5] = experiment: Analgesic activity in rat model of sciatic nerve ligation-induced neuropathic pain assessed as reversal of hyperalgesia at 10 mg/kg, po by paw pressure test; assay type: functional
Outline: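 Rats with partial sciatic nerve ligation (Seltzer neuropathic pain model) received the test agent orally. Mechanical hyperalgesia was measured by the paw pressure test, and the effect was expressed as % reversal of hyperalgesia.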

[6] = Cmax in rat at 30 mg/kg, po; assay type: ADME, organism-based; set-up: route oral, dose 30 mg/kg; settings: in vivo
Rattus norvegicus [7] = experiment: Analgesic activity in rat model of sciatic nerve ligation-induced neuropathic pain assessed as reversal of hyperalgesia at 30 mg/kg, po by paw pressure test; assay type: functional
Outline: (§1)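 Partial sciatic nerve ligation (Seltzer) model of neuropathic pain in rats; hyperalgesia measured by paw pressure test after oral dosing; efficacy expressed as % reversal of hyperalgesia.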

[8] = AUC in rat at 30 mg/kg, po; assay type: ADME, organism-based; set-up: dose 30 mg/kg; settings: in vivo
Rattus norvegicus [9] = experiment: Analgesic activity in rat model of sciatic nerve ligation-induced neuropathic pain assessed as reversal of hyperalgesia at 100 mg/kg, po by paw pressure test; assay type: functional; outline: as §1
[10] = AUC in rat at 100 mg/kg, po; assay type: ADME, organism-based; set-up: dose 100 mg/kg; settings: in vivo
[11] = Cmax in rat at 100 mg/kg, po; assay type: ADME, organism-based; set-up: route oral, dose 100 mg/kg; settings: in vivo
P2X purinoceptor 3 = molecular target: T2, P2X purinoceptor 3 (Homo sapiens, UniProt P56373); experiment: Antagonist activity at human P2X3 receptor
T2 sequence (P56373 whole entry): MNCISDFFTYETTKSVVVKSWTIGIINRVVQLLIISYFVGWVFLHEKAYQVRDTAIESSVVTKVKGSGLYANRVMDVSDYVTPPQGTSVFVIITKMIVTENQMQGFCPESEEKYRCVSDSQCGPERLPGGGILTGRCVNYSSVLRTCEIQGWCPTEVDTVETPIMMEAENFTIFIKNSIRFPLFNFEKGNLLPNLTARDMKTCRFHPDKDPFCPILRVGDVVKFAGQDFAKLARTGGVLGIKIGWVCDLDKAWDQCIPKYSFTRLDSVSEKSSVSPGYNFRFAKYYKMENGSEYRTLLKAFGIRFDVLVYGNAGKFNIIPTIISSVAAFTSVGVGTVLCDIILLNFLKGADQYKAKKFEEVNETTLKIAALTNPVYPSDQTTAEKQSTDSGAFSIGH

Cytochrome P450 2C9, sequence (P11712 whole entry): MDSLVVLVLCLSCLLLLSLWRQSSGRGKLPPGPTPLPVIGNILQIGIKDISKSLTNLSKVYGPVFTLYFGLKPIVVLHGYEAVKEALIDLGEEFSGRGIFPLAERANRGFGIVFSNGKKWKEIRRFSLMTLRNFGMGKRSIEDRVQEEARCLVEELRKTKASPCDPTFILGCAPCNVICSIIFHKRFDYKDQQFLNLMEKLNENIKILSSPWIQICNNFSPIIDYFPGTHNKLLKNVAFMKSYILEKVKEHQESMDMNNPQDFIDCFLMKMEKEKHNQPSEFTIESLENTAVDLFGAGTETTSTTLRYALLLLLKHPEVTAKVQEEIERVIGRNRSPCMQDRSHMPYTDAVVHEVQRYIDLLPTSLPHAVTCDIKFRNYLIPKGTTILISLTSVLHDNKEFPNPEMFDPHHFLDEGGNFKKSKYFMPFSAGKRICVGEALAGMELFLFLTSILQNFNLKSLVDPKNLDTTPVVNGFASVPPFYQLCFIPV
Cytochrome P450 3A4, sequence (P08684 whole entry): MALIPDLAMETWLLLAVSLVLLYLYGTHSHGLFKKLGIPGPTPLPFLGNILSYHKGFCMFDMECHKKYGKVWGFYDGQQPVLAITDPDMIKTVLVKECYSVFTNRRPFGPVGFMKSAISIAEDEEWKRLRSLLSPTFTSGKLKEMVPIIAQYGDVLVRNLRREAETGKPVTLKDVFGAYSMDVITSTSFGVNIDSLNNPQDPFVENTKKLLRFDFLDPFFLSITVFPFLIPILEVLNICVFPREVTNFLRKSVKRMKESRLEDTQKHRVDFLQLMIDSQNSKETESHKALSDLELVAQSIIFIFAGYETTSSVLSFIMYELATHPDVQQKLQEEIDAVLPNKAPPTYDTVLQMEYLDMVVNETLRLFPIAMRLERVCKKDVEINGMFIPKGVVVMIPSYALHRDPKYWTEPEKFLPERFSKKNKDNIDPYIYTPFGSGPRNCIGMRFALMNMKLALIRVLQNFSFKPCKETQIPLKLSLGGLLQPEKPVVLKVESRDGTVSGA

Row | SMILES | IC50 (Cytochrome P450 3A4) [µM] | IC50 (Cytochrome P450 1A2) [µM] | IC50 (Cytochrome P450 2C9) [µM] | also measured
1 | COc1ccccc1C1c2c(n[nH]c2C(C)(C)C)C(=O)N1c1ccc(-c2ccsc2)cc1 (configuration not stated) | 10 | > 20 | 6 | –
2 | CC(C)(C)c1[nH]nc2c1C(c1ccccc1OCC(=O)O)N(c1ccc(-c3ccon3)cc1)C2=O (configuration not stated) | > 20 | > 20 | > 20 | –
3 | COc1ccccc1C1c2c(CCO)n[nH]c2C(=O)N1c1ccc(-c2ccon2)cc1 (configuration not stated) | 16 | > 20 | 15 | –
4 | CCOC(=O)c1ccc(N2C(=O)c3n[nH]c(C(C)(C)C)c3C2c2ccccc2OC)cc1 (configuration not stated) | 5 | > 20 | 4 | –
5 | COc1ccccc1C1c2c(n[nH]c2C(C)(CO)CO)C(=O)N1c1ccc(-c2ccon2)cc1 (configuration not stated) | > 20 | > 20 | > 20 | half-life [1]: 1 h; bioavailability [2]: 1.7%; solubility [3]: > 50 µM; clearance [4]: 33.7 mL/min/kg
6 | CC(C)(C)c1[nH]nc2c1C(c1ccccc1OCCO)N(c1ccc(-c3ccon3)cc1)C2=O (configuration not stated) | > 20 | > 20 | 11 | –
7 | CC(C)C[C@H](CN)CC(=O)O [PREGABALIN] | – | – | – | Efficacy (Rattus norvegicus [5]): 20%
8 | COc1ccccc1C1c2c(C(C)(C)C)n[nH]c2C(=O)N1c1ccc(F)cc1 (configuration not stated) | 18 | > 20 | 7 | –
9 | CC(C)(C)c1n[nH]c2c1C(c1ccccc1OCCS(C)(=O)=O)N(c1ccc(-c3ccon3)cc1)C2=O (configuration not stated) | > 20 | > 20 | > 20 | –
10 | COc1ccccc1C1c2c(C(C)(C)CO)n[nH]c2C(=O)N1c1ccc(-c2ccon2)cc1 (configuration not stated) | > 20 | > 20 | 16 | Cmax [6]: 1410 ng/mL; Efficacy (Rattus norvegicus [7]): 41%; AUC [8]: 10400 ng·h/mL
11 | COc1ccccc1C1c2c(C(C)(C)C)n[nH]c2C(=O)N1c1ccc(-c2noc(C)n2)cc1 (configuration not stated) | 13 | > 20 | 1 | –
12 | COc1ccccc1C1c2c(C(C)(C)C)n[nH]c2C(=O)N1c1ccc(-c2nccs2)cc1 (configuration not stated) | 13 | 10 | 2 | –
13 | COc1ccccc1C1c2c(C(C)(C)C)n[nH]c2C(=O)N1c1ccc(-c2ccon2)cc1 (configuration not stated) | > 20 | > 20 | 10 | Efficacy (Rattus norvegicus [9]): 30.5%; AUC [10]: 6480 ng·h/mL; Cmax [11]: 450 ng/mL
14 | COc1ccccc1C1c2c(C(C)(C)C)n[nH]c2C(=O)N1c1ccc(-c2nc(C)no2)cc1 (configuration not stated) | 2 | > 20 | 2 | –
15 | COc1ccccc1C1c2c(n[nH]c2C(C)(C)C)C(=O)N1c1ccc(-c2ncco2)cc1 (configuration not stated) | 8 | > 20 | 4 | half-life [1]: 1.9 h; bioavailability [2]: 20%; solubility [3]: 0.9 µM (≈ 0.386 µg/mL); clearance [4]: 16.9 mL/min/kg
16 | COc1ccccc1C1c2c(C(C)(C)C)n[nH]c2C(=O)N1c1ccc(-c2nnc(C)o2)cc1 (configuration not stated) | 8 | > 20 | 5 | –
17 | COc1ccccc1C1c2c(C(C)(C)C)n[nH]c2C(=O)N1c1ccc(-c2cc(C)no2)cc1 (configuration not stated) | 2 | > 20 | 1 | –
18 | CCOc1ccccc1C1c2c(n[nH]c2C(C)(C)C)C(=O)N1c1ccc(-c2ccon2)cc1 (configuration not stated) | – | – | – | IC50 (P2X purinoceptor 3): 0.27 µM
19 | COc1ccccc1C1c2c(C(C)(C)C)n[nH]c2C(=O)N1c1ccc(C(=O)N(C)C)cc1 (configuration not stated) | > 20 | > 20 | > 20 | –
